The text below walks through data of ChEMBL document CHEMBL4428027, “3-Hydroxypyrimidine-2,4-diones as Selective Active Site Inhibitors of HIV Reverse Transcriptase-Associated RNase H: Design, Synthesis, and Biochemical Evaluations” (J Med Chem, 2016).

For data set [1], the target named is T1, Human immunodeficiency virus type 1 reverse transcriptase (Human immunodeficiency virus 1, UniProt Q72547). The experiment in a line: Inhibition of polymerase activity of HIV1 reverse transcriptase using poly(rA)-oligo(dT)16 and [3H]-TTP incubated for 20 mins by liquid scintillation spectrometry. Summed up:
(§1)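 Reaction mix: 10 µM [3H]-TTP, 40 nM poly(rA)-oligo(dT)16, 50 mM Tris-HCl pH 7.4 (37°C), 60 mM KCl, 5 mM MgCl2. Started with 10 nM RT; 20 min at 37°C. Quenched in ice-cold 10% TCA with 20 mM sodium pyrophosphate, then glass-fibre filtered and washed with TCA and ethanol. Label incorporation read by liquid scintillation.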

Data set [2] addresses T1, Human immunodeficiency virus type 1 reverse transcriptase. Nature of the data set: Inhibition of RNase H activity of full length recombinant HIV1 reverse transcriptase assessed as reduction in DNA 3'-end cleavage using HTS2 substrate. Summed up:
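Recombinant p66/p51 RT heterodimer. Fluorescent RNA/DNA duplex substrate HTS-2 reports DNA 3′-end-directed (polymerase-dependent) cleavage. IC50 is the mean of at least three independent experiments.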

The target in data set [3] is Human immunodeficiency virus type 1 reverse transcriptase (Human immunodeficiency virus 1) (UniProt Q72547). The experiment in a line: Inhibition of HIV1 polymerase activity of reverse transcriptase using poly(rA)-oligo(dT)16 and [3H]-TTP up to 25 uM incubated for 20 mins by liquid scintillation spectrometry. In short, it runs like this: as §1
Data set [4] has as its target T1, Human immunodeficiency virus type 1 reverse transcriptase. The experiment in a line: Inhibition of RNase H activity of full length recombinant HIV1 reverse transcriptase assessed as reduction in RNA 5'-end directed cleavage using HTS3 substrate.
For data set [5] the target is unchanged. Nature of the data set: Inhibition of re-constituted HIV1 reverse transcriptase RNase H domain fragment. In short, it runs like this: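 Secondary check using a catalytically active, isolated HIV RNase H domain fragment (reconstituted) with duplex substrate HTS-1.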
Data set [6] can be described thus: Toxicity against human HeLa P4/R5 cells. The class given is cell-based.
The target in data set [7] is T1, Human immunodeficiency virus type 1 reverse transcriptase. Nature of the data set: Inhibition of RNase H activity of full length recombinant HIV1 reverse transcriptase assessed as reduction in nonspecific internal cleavage using HTS1 substrate. In short, it runs like this:
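Recombinant p66/p51 RT heterodimer. Fluorescent RNA/DNA duplex substrate HTS-1 measures internal cleavage. IC50 is the mean of at least three independent experiments.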

Data set [8] concerns Human immunodeficiency virus 1. The experiment in a line: Antiviral activity against HIV1 infected in human HeLa P4/R5 cells assessed as reduction in viral growth pre-incubated with cells for 16 hrs followed by additional 48 hrs incubation by fluorescence-based beta-galactosidase detection assay. In kind it is functional, organism-based. In short, it runs like this: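 P4R5 HeLa indicator cells (CD4, CXCR4, CCR5; HIV LTR-driven β-galactosidase reporter), 5×10^3 cells/well in DMEM/10% FBS with puromycin 0.5 µg/ml. Drug added 16 h before HIV exposure, then 48 h further incubation. Infection read by fluorescence-based β-galactosidase detection.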

For data set [9], the target named is Human immunodeficiency virus type 1 integrase (Human immunodeficiency virus 1, UniProt Q7ZJM1). Nature of the data set: Inhibition of HIV integrase pre-incubated for 10 mins before addition of oligo-5'-biotin ATGTGGAAAATCTCTAGCA annealed with ACTGCTAGAGATTTTCCACAT 3'-Cy5) substrate.
Sequence of Human immunodeficiency virus type 1 integrase (Q7ZJM1 whole entry): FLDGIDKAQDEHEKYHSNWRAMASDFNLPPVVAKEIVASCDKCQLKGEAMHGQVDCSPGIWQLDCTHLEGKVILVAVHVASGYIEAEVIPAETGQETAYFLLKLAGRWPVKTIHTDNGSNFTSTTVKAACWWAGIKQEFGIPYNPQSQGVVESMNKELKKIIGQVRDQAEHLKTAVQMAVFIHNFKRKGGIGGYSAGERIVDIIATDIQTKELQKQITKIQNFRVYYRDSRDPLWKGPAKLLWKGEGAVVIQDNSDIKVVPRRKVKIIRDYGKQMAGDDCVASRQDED
The target of data set [10] is Human immunodeficiency virus type 1 reverse transcriptase (Human immunodeficiency virus 1) (UniProt Q72547). The experiment in a line: Inhibition of RNase H activity of full length recombinant HIV1 reverse transcriptase assessed as reduction in nonspecific internal cleavage up to 25 uM using HTS1 substrate.
The target is the same in data set [11]. Conditions: up to 25 µM.
The target is the same in data set [12]. Nature of the data set: Inhibition of RNase H activity of full length recombinant HIV1 reverse transcriptase assessed as reduction in RNA 5'-end directed cleavage up to 25 uM using HTS3 substrate.
Data set [13] shares this target. The experiment in a line: Inhibition of re-constituted HIV1 reverse transcriptase RNase H domain fragment up to 25 uM. Summed up:
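Secondary check using a catalytically active, isolated HIV RNase H domain fragment (reconstituted) with duplex substrate HTS-1. […] Upper test concentration 25 µM.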

The source made the active and inactive calls. The rule behind the calls is not given here.

For `COc1cccc(-c2ccc(Oc3cc(=O)n(O)c(=O)n3C)cc2)c1`, the IC50 (as a rule, the concentration needed to halve the response being measured) was “Not Active” in [1]; 16 µM in data set [2] (read-out: IC50); 16 µM in [4] (read-out: IC50); 5.1 µM in data set [5] (read-out: IC50); 2 µM in [7] (read-out: IC50). For the same molecule, in [3], the inhibition result is “inactive”. Moreover, the CC50 (in general, the concentration giving 50% cytotoxicity) in data set [6] was found to be 6 µM.

Turning to `Cc1ccc(-c2ccc(Nc3cc(=O)n(O)c(=O)[nH]3)cc2)cc1`, the result in data set [8] was inactive. Further, the IC50 is 5.7 µM in [1] (read-out: IC50); 0.7 µM in [2] (read-out: IC50); 93 µM in data set [9]; 0.5 µM in data set [4] (read-out: IC50); 0.4 µM in [5] (read-out: IC50); 0.4 µM in data set [7] (read-out: IC50). In [6], this molecule registered a CC50 of over 25 µM.

Consider `Cn1c(Nc2ccc(-c3cccc(C#N)c3)cc2)cc(=O)n(O)c1=O`, for which the IC50 entry in data set [1] was “Not Active”; in [2] (read-out: IC50), 3.7 µM; in data set [9], 30 µM; in [4] (read-out: IC50) it was 3.3 µM; in [5] (read-out: IC50), 0.9 µM; in data set [7] (read-out: IC50) it was 1.2 µM. Moreover, the midpoint of cytotoxicity in data set [6], the CC50, lay at 25 µM.

In the case of `COc1ccc(-c2cccc(Nc3cc(=O)n(O)c(=O)[nH]3)c2)c(OC)c1`, the IC50 in data set [1] (read-out: IC50) was 3.2 µM; in [2] (read-out: IC50) it was 0.54 µM; in data set [9], 1.2 µM; in data set [4] (read-out: IC50) it was 2.4 µM; in data set [7] (read-out: IC50) it was 0.31 µM.

Consider `COc1ccc(-c2ccc(Nc3cc(=O)n(O)c(=O)n3C)cc2)cc1`, for which the IC50 result in [1] was “Not Active”; in data set [2] (read-out: IC50) it was 6.6 µM; in data set [9], 4.4 µM; in data set [4] (read-out: IC50), 5 µM; in [5] (read-out: IC50) it was 0.9 µM. It took 5 µM to reach half-maximal cytotoxicity in data set [6] (CC50).

Take `Cn1c(Nc2cccc(C3CCOC3)c2)cc(=O)n(O)c1=O` (centres undefined): the inhibition entry in [10], in data set [11], in data set [3], in data set [12] and in [13] was “inactive” in each case. Also, the IC50 entry in data set [1], in data set [2], in [4], in data set [5] and in [7] was “Not Active” in each case. Also, the CC50 in [6] was over 25 µM.

As for `COc1cc(OC)cc(-c2ccc(Nc3cc(=O)n(O)c(=O)[nH]3)cc2)c1`, the IC50 in [1] (read-out: IC50) is 0.34 µM; in [2] (read-out: IC50) it was 0.32 µM; in data set [9] it was 35 µM; in data set [4] (read-out: IC50), 0.25 µM; in [7] (read-out: IC50) it was 0.19 µM.

Turning to `COc1ccc(-c2cccc(Nc3cc(=O)n(O)c(=O)[nH]3)c2)cc1`, in data set [8], the result was inactive. The IC50 in data set [1] (read-out: IC50) was 6.3 µM; in data set [2] (read-out: IC50), 0.3 µM; in [9], over 100 µM; in data set [4] (read-out: IC50), 0.4 µM; in data set [5] (read-out: IC50), 0.1 µM; in [7] (read-out: IC50), 0.2 µM. Also, the CC50 in [6] is over 25 µM.

Consider `COc1cccc(-c2cccc(Nc3cc(=O)n(O)c(=O)n3C)c2)c1`, for which the IC50 entry in data set [1] was “Not Active”; in [2] (read-out: IC50), 3.5 µM; in [9] it was 4.6 µM; in [4] (read-out: IC50), 4.3 µM; in data set [5] (read-out: IC50), 1.7 µM; in data set [7] (read-out: IC50) it was 0.6 µM. The same molecule gave a CC50 in data set [6] of 10 µM.

As for `COc1cccc(-c2ccc(Nc3cc(=O)n(O)c(=O)[nH]3)cc2)c1`, in data set [8], the outcome was inactive. For the same molecule, the CC50 in [6] is over 25 µM.

For `Cn1c(Oc2ccccc2-c2ccccc2)cc(=O)n(O)c1=O`, the inhibition result in data set [11], in data set [3] and in data set [12] was “inactive” throughout. Besides, the IC50 entry in [1], in data set [2] and in [4] was “Not Active” throughout.

As to `Cc1ccc(-c2cccc(Nc3cc(=O)n(O)c(=O)[nH]3)c2)cc1`, the IC50 in [1] (read-out: IC50) worked out at 3.1 µM; in data set [2] (read-out: IC50), 0.45 µM; in [9] it was 44 µM; in data set [4] (read-out: IC50), 0.44 µM; in data set [7] (read-out: IC50) it was 0.38 µM.

On to `O=c1cc(Nc2cccc(-c3ccc(F)cc3)c2)[nH]c(=O)n1O`, for which the result in [8] was inactive. In addition, the IC50 in [1] (read-out: IC50) was 6.6 µM; in [2] (read-out: IC50), 0.3 µM; in data set [9], over 100 µM; in data set [4] (read-out: IC50) it was 0.3 µM; in [5] (read-out: IC50), 0.15 µM; in data set [7] (read-out: IC50), 0.2 µM. Besides, the CC50 in data set [6] is over 25 µM.

For `Cn1c(Nc2cccc(-c3cccc(C#N)c3)c2)cc(=O)n(O)c1=O`, the IC50 in data set [1] (read-out: IC50) was 5 µM; in data set [2] (read-out: IC50), 3.2 µM; in [9], 7.1 µM; in data set [4] (read-out: IC50), 4.1 µM; in [5] (read-out: IC50), 1 µM; in data set [7] (read-out: IC50), 1.1 µM. This molecule registered a CC50 in [6] of over 25 µM.

On to `COc1cccc(OC)c1-c1cccc(Nc2cc(=O)n(O)c(=O)[nH]2)c1`, for which the IC50 in data set [1] (read-out: IC50) came out at 1.7 µM; in data set [2] (read-out: IC50), 0.7 µM; in data set [9], 1.3 µM; in [4] (read-out: IC50) it was 0.47 µM; in data set [7] (read-out: IC50), 0.51 µM.

In the case of `COc1ccc(-c2ccccc2Oc2cc(=O)n(O)c(=O)n2C)cc1`, the IC50 entry is “Not Active” in data set [1]; “Not Active” in [2]; 1 µM in data set [9]; 22 µM in data set [4] (read-out: IC50); 6.4 µM in [5] (read-out: IC50); 2.3 µM in data set [7] (read-out: IC50). In data set [6], this molecule returned a CC50 of 6 µM.

Take `Cc1noc(C)c1-c1ccc(Nc2cc(=O)n(O)c(=O)n2C)cc1`: the IC50 entry in data set [1] was “Not Active”; in [2] (read-out: IC50), 4.4 µM; in [9] it was 25 µM; in [4] (read-out: IC50), 3.8 µM; in [7] (read-out: IC50), 1.6 µM.
